Assay results reported in ChEMBL document CHEMBL1208662, “Antimicrobial activity and a SAR study of some novel benzimidazole derivatives bearing hydrazone moiety” (Eur J Med Chem, 2010).
In brackets after ≈: the same amount, converted by molar mass.

Assays:
[1] = tested on: Candida albicans; experiment: Antimicrobial activity against Candida albicans by broth microdilution method; format: functional
Summary of the method: (§1)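 Yeasts grown overnight at 35 ± 1 °C in Sabouraud dextrose broth. Tested by CLSI M7-A7 broth microdilution in Sabouraud dextrose broth, pH 7, two-fold serial dilutions 800 down to 1.5625 μg/mL of DMSO-dissolved compound. DMSO-only control. Inoculum matched to McFarland 0.5, final 0.5-2.5 × 10^5 cfu/mL. MIC is last well without growth, µg/mL. Duplicate readings. Ketoconazole reference.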

[2] = tested on: Escherichia coli; experiment: Antimicrobial activity against Escherichia coli 25922 by broth microdilution method; format: functional
Summary of the method: (§2)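 CLSI M7-A7 broth microdilution, two-fold serial dilutions 800 down to 1.5625 μg/mL in Mueller–Hinton broth, pH 7. Compounds dissolved in DMSO; DMSO-only solvent control. Overnight cultures at 35 ± 1 °C, inoculum matched to McFarland 0.5, final 0.5-2.5 × 10^5 cfu/mL. MIC taken as last well without growth, µg/mL. Run twice. Chloramphenicol reference.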

[3] = tested on: Staphylococcus aureus; experiment: Antimicrobial activity against Staphylococcus aureus by broth microdilution method; format: functional; summary of the method: as §2
[4] = tested on: Salmonella typhimurium; experiment: Antimicrobial activity against Salmonella Typhimurium by broth microdilution method; format: functional, Salmonella enterica subsp. enterica serovar Typhimurium; conditions: Salmonella enterica; summary of the method: as §2
[5] = tested on: Proteus vulgaris; experiment: Antimicrobial activity against Proteus vulgaris by broth microdilution method; format: functional; summary of the method: as §2
[6] = tested on: Enterococcus faecalis; experiment: Antimicrobial activity against Enterococcus faecalis by broth microdilution method; format: functional; summary of the method: as §2
[7] = tested on: Escherichia coli; experiment: Antimicrobial activity against Escherichia coli 35218 by broth microdilution method; format: functional; summary of the method: as §2
[8] = tested on: Nakaseomyces glabratus; experiment: Antimicrobial activity against Candida glabrata by broth microdilution method; format: functional; summary of the method: as §1
[9] = tested on: Candida tropicalis; experiment: Antimicrobial activity against Candida tropicalis by broth microdilution method; format: functional; summary of the method: as §1
[10] = tested on: Klebsiella pneumoniae; experiment: Antimicrobial activity against Klebsiella pneumoniae by broth microdilution method; format: functional; summary of the method: as §2
[11] = tested on: Listeria monocytogenes; experiment: Antimicrobial activity against Listeria monocytogenes by broth microdilution method; format: functional; summary of the method: as §2
[12] = tested on: Bacillus subtilis; experiment: Antimicrobial activity against Bacillus subtilis by broth microdilution method; format: functional; summary of the method: as §2
[13] = tested on: Pseudomonas aeruginosa; experiment: Antimicrobial activity against Pseudomonas aeruginosa by broth microdilution method; format: functional; summary of the method: as §2
[14] = Toxicity in Artemia salina after 24 hrs; format: organism-based; conditions: in vivo

MIC [1]	MIC [2]	MIC [3]	MIC [4]	MIC [5]	MIC [6]	MIC [7]	MIC [8]	MIC [9]	MIC [10]	MIC [11]	MIC [12]	MIC [13]	Compound	LC50 at 24 h [14]
100 µg/mL (≈ 245 µM)	100 µg/mL (≈ 245 µM)	25 µg/mL (≈ 61.2 µM)	12.5 µg/mL (≈ 30.6 µM)	50 µg/mL (≈ 122 µM)	12.5 µg/mL (≈ 30.6 µM)	25 µg/mL (≈ 61.2 µM)	100 µg/mL (≈ 245 µM)	50 µg/mL (≈ 122 µM)	25 µg/mL (≈ 61.2 µM)	200 µg/mL (≈ 490 µM)	50 µg/mL (≈ 122 µM)	50 µg/mL (≈ 122 µM)	O=C(N/N=C/c1ccc(C(F)(F)F)cc1)c1ccc(-c2nc3ccccc3[nH]2)cc1	
100 µg/mL (≈ 281 µM)	100 µg/mL (≈ 281 µM)	50 µg/mL (≈ 140 µM)	25 µg/mL (≈ 70.1 µM)	25 µg/mL (≈ 70.1 µM)	25 µg/mL (≈ 70.1 µM)	25 µg/mL (≈ 70.1 µM)	100 µg/mL (≈ 281 µM)	100 µg/mL (≈ 281 µM)	25 µg/mL (≈ 70.1 µM)	400 µg/mL (≈ 1120 µM)	25 µg/mL (≈ 70.1 µM)	25 µg/mL (≈ 70.1 µM)	O=C(N/N=C/c1ccc(O)cc1)c1ccc(-c2nc3ccccc3[nH]2)cc1	
50 µg/mL (≈ 130 µM)	100 µg/mL (≈ 259 µM)	25 µg/mL (≈ 64.9 µM)	12.5 µg/mL (≈ 32.4 µM)	50 µg/mL (≈ 130 µM)	25 µg/mL (≈ 64.9 µM)	25 µg/mL (≈ 64.9 µM)	100 µg/mL (≈ 259 µM)	100 µg/mL (≈ 259 µM)	25 µg/mL (≈ 64.9 µM)	200 µg/mL (≈ 519 µM)	50 µg/mL (≈ 130 µM)	50 µg/mL (≈ 130 µM)	O=C(N/N=C/c1ccc([N+](=O)[O-])cc1)c1ccc(-c2nc3ccccc3[nH]2)cc1	
100 µg/mL (≈ 274 µM)	100 µg/mL (≈ 274 µM)	25 µg/mL (≈ 68.4 µM)	12.5 µg/mL (≈ 34.2 µM)	50 µg/mL (≈ 137 µM)	12.5 µg/mL (≈ 34.2 µM)	25 µg/mL (≈ 68.4 µM)	100 µg/mL (≈ 274 µM)	50 µg/mL (≈ 137 µM)	12.5 µg/mL (≈ 34.2 µM)	200 µg/mL (≈ 547 µM)	50 µg/mL (≈ 137 µM)	50 µg/mL (≈ 137 µM)	N#Cc1ccc(/C=N/NC(=O)c2ccc(-c3nc4ccccc4[nH]3)cc2)cc1	
100 µg/mL (≈ 279 µM)	50 µg/mL (≈ 140 µM)	50 µg/mL (≈ 140 µM)	6.25 µg/mL (≈ 17.4 µM)	50 µg/mL (≈ 140 µM)	25 µg/mL (≈ 69.8 µM)	25 µg/mL (≈ 69.8 µM)	100 µg/mL (≈ 279 µM)	50 µg/mL (≈ 140 µM)	25 µg/mL (≈ 69.8 µM)	200 µg/mL (≈ 558 µM)	25 µg/mL (≈ 69.8 µM)	50 µg/mL (≈ 140 µM)	O=C(N/N=C/c1ccc(F)cc1)c1ccc(-c2nc3ccccc3[nH]2)cc1	
200 µg/mL (≈ 520 µM)	200 µg/mL (≈ 520 µM)	50 µg/mL (≈ 130 µM)	25 µg/mL (≈ 65 µM)	100 µg/mL (≈ 260 µM)	50 µg/mL (≈ 130 µM)	50 µg/mL (≈ 130 µM)	200 µg/mL (≈ 520 µM)	200 µg/mL (≈ 520 µM)	50 µg/mL (≈ 130 µM)	400 µg/mL (≈ 1040 µM)	50 µg/mL (≈ 130 µM)	100 µg/mL (≈ 260 µM)	O=C(O)c1ccc(/C=N/NC(=O)c2ccc(-c3nc4ccccc4[nH]3)cc2)cc1	
100 µg/mL (≈ 261 µM)	100 µg/mL (≈ 261 µM)	50 µg/mL (≈ 130 µM)	25 µg/mL (≈ 65.2 µM)	50 µg/mL (≈ 130 µM)	25 µg/mL (≈ 65.2 µM)	25 µg/mL (≈ 65.2 µM)	50 µg/mL (≈ 130 µM)	100 µg/mL (≈ 261 µM)	50 µg/mL (≈ 130 µM)	200 µg/mL (≈ 522 µM)	25 µg/mL (≈ 65.2 µM)	25 µg/mL (≈ 65.2 µM)	CN(C)c1ccc(/C=N/NC(=O)c2ccc(-c3nc4ccccc4[nH]3)cc2)cc1	
50 µg/mL (≈ 147 µM)	100 µg/mL (≈ 294 µM)	25 µg/mL (≈ 73.4 µM)	12.5 µg/mL (≈ 36.7 µM)	50 µg/mL (≈ 147 µM)	12.5 µg/mL (≈ 36.7 µM)	25 µg/mL (≈ 73.4 µM)	100 µg/mL (≈ 294 µM)	100 µg/mL (≈ 294 µM)	25 µg/mL (≈ 73.4 µM)	400 µg/mL (≈ 1180 µM)	25 µg/mL (≈ 73.4 µM)	25 µg/mL (≈ 73.4 µM)	O=C(N/N=C/c1ccccc1)c1ccc(-c2nc3ccccc3[nH]2)cc1	
	12.5 µg/mL (≈ 38.7 µM)	12.5 µg/mL (≈ 38.7 µM)	12.5 µg/mL (≈ 38.7 µM)	50 µg/mL (≈ 155 µM)	12.5 µg/mL (≈ 38.7 µM)	12.5 µg/mL (≈ 38.7 µM)			12.5 µg/mL (≈ 38.7 µM)	50 µg/mL (≈ 155 µM)	12.5 µg/mL (≈ 38.7 µM)	50 µg/mL (≈ 155 µM)	O=C(N[C@H](CO)[C@H](O)c1ccc([N+](=O)[O-])cc1)C(Cl)Cl [CHLORAMPHENICOL]	
100 µg/mL (≈ 270 µM)	50 µg/mL (≈ 135 µM)	25 µg/mL (≈ 67.5 µM)	6.25 µg/mL (≈ 16.9 µM)	50 µg/mL (≈ 135 µM)	12.5 µg/mL (≈ 33.7 µM)	25 µg/mL (≈ 67.5 µM)	50 µg/mL (≈ 135 µM)	50 µg/mL (≈ 135 µM)	25 µg/mL (≈ 67.5 µM)	200 µg/mL (≈ 540 µM)	25 µg/mL (≈ 67.5 µM)	25 µg/mL (≈ 67.5 µM)	COc1ccc(/C=N/NC(=O)c2ccc(-c3nc4ccccc4[nH]3)cc2)cc1	

Compound	MIC [1]	MIC [2]	MIC [3]	MIC [4]	MIC [5]	MIC [6]	MIC [7]	MIC [8]	MIC [9]	MIC [10]	MIC [11]	MIC [12]	MIC [13]	LC50 at 24 h [14]
CC(=O)N1CCN(c2ccc(OCC3COC(Cn4ccnc4)(c4ccc(Cl)cc4Cl)O3)cc2)CC1 (configuration not stated) [KETOCONAZOLE]	50 µg/mL (≈ 94.1 µM)							25 µg/mL (≈ 47 µM)	50 µg/mL (≈ 94.1 µM)					
Cc1ccc(/C=N/NC(=O)c2ccc(-c3nc4ccccc4[nH]3)cc2)cc1	100 µg/mL (≈ 282 µM)	100 µg/mL (≈ 282 µM)	25 µg/mL (≈ 70.5 µM)	6.25 µg/mL (≈ 17.6 µM)	25 µg/mL (≈ 70.5 µM)	12.5 µg/mL (≈ 35.3 µM)	25 µg/mL (≈ 70.5 µM)	100 µg/mL (≈ 282 µM)	100 µg/mL (≈ 282 µM)	12.5 µg/mL (≈ 35.3 µM)	200 µg/mL (≈ 564 µM)	50 µg/mL (≈ 141 µM)	50 µg/mL (≈ 141 µM)	> 1000 µg/mL
O=C(N/N=C/c1ccc(Br)cc1)c1ccc(-c2nc3ccccc3[nH]2)cc1	100 µg/mL (≈ 239 µM)	50 µg/mL (≈ 119 µM)	25 µg/mL (≈ 59.6 µM)	12.5 µg/mL (≈ 29.8 µM)	25 µg/mL (≈ 59.6 µM)	12.5 µg/mL (≈ 29.8 µM)	25 µg/mL (≈ 59.6 µM)	100 µg/mL (≈ 239 µM)	50 µg/mL (≈ 119 µM)	12.5 µg/mL (≈ 29.8 µM)	200 µg/mL (≈ 477 µM)	25 µg/mL (≈ 59.6 µM)	25 µg/mL (≈ 59.6 µM)	> 1000 µg/mL
O=C(N/N=C/c1ccc(Cl)cc1)c1ccc(-c2nc3ccccc3[nH]2)cc1	50 µg/mL (≈ 133 µM)	100 µg/mL (≈ 267 µM)	12.5 µg/mL (≈ 33.3 µM)	6.25 µg/mL (≈ 16.7 µM)	25 µg/mL (≈ 66.7 µM)	12.5 µg/mL (≈ 33.3 µM)	25 µg/mL (≈ 66.7 µM)	50 µg/mL (≈ 133 µM)	50 µg/mL (≈ 133 µM)	12.5 µg/mL (≈ 33.3 µM)	100 µg/mL (≈ 267 µM)	25 µg/mL (≈ 66.7 µM)	25 µg/mL (≈ 66.7 µM)	> 1000 µg/mL
